Measurements reported in ChEMBL document CHEMBL3526048, “In vitro metabolism of rivoglitazone, a novel peroxisome proliferator-activated receptor γ agonist, in rat, monkey, and human liver microsomes and freshly isolated hepatocytes” (Drug Metab Dispos, 2011).

Experiments:
Type in all cases: ADME
Cytochrome P450 1A2 = biological target: T1, Cytochrome P450 1A2 (Homo sapiens, UniProt P05177); test: Activity of human CYP1A2 expressed in microsomes isolated from baculovirus infected insect cell assessed as enzyme-mediated compound formation treated with [14C]-rivoglitazone at 20 uM after 2 hrs by radio-HPLC/LC-MS/MS analysis in presence of NADPH-generating system
T1 sequence (P05177 whole entry): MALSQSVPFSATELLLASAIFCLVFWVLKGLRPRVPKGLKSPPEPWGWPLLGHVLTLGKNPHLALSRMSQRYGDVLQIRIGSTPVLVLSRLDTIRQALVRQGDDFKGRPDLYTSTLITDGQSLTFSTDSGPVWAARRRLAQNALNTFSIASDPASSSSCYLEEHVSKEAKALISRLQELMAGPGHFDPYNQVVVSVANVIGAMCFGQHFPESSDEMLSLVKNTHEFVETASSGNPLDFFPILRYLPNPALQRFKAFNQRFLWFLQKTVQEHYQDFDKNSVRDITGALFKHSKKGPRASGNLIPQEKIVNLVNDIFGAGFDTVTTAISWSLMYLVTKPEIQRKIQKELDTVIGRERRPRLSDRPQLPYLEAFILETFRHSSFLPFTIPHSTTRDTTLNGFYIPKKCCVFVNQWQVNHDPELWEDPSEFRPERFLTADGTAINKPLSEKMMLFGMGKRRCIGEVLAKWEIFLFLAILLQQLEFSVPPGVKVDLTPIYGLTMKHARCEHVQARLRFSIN
Summary of the method: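 Baculovirus/insect-cell microsomes expressing single human CYPs, 1 mg/ml protein, with 50 mM potassium phosphate (pH 7.4) or 100 mM Tris-HCl (pH 7.5). NADPH-generating system: 2 mM NADP⁺, 20 mM glucose 6-phosphate, 2 units/ml G6PDH, 10 mM MgCl₂. [¹⁴C]rivoglitazone at 20 μM, 2 h at 37°C with shaking. Control used insect-cell control supersomes. Stopped with acetonitrile; supernatant concentrated under nitrogen; metabolites analysed by radio-HPLC, LC-MS and LC-MS/MS.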

Liver microsome [1] = test: Drug metabolism in Sprague-Dawley rat liver microsomes assessed as formation of 2-amino-3-((1-carboxy-2-(4-((6-methoxy-1-methyl-1H-benzo[d]imidazol-2-yl)methoxy)phenyl)ethyl)disulfanyl)propanoic acid at 20 uM by radio-HPLC/LC-MS/MS analysis
Liver microsome [2] = test: Drug metabolism in human liver microsomes assessed as formation of 2-hydroxy-3-(4-((6-methoxy-1-methyl-1H-benzo[d]imidazol-2-yl)methoxy)phenyl)propanamide at 20 uM after 2 hrs by radio-HPLC/LC-MS/MS analysis in presence of NADPH-generating system and NADPH-generating system/SAM
[3] = biological target: T2, UDP-glucuronosyltransferase 1A10 (Homo sapiens, UniProt Q9HAW8); test: Activity of human UGT1A10 expressed in microsomes isolated from baculovirus infected insect cell assessed as enzyme-mediated (2S,3S,4S,5R,6R)-3,4,5-trihydroxy-6-(5-(4-((6-methoxy-1-methyl-1H-benzo[d]imidazol-2-yl)methoxy)benzyl)-2,4-dioxothiazolidin-3-yl)tetrahydro-2H-pyran-2-carboxylic acid formation at 20 uM after 4 hrs by radio-HPLC/LC-MS/MS analysis in presence of UDPGA
T2 sequence (Q9HAW8 whole entry): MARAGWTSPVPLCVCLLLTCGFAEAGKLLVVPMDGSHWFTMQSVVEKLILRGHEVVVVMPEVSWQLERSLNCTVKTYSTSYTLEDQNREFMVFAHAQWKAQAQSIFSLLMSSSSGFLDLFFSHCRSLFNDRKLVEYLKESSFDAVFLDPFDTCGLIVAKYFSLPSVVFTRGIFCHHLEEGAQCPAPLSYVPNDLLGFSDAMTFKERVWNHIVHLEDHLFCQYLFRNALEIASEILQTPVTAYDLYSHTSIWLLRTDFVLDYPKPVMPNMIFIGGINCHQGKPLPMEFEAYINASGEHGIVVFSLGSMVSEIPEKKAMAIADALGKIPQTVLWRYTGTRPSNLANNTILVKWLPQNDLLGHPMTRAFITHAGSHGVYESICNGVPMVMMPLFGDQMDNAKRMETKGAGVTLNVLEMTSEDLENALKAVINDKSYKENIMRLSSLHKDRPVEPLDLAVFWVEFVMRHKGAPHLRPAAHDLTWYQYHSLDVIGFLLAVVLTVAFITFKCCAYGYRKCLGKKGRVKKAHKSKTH
Summary of the method: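 Alamethicin (50 μg/mg protein, 15 min on ice) pretreated expressed human UGT microsomes (1 mg/ml protein) from baculovirus-infected insect cells. Incubation with [¹⁴C]rivoglitazone (20 μM) in 100 mM Tris-HCl (pH 7.5) with 10 mM MgCl₂, started by 5 mM UDPGA, 4 h at 37°C with shaking. UGT insect-cell control supersomes were run alongside. Acetonitrile stop, concentrated supernatant analysed by radio-HPLC, LC-MS and LC-MS/MS.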

Cytochrome P450 2C19 = Cytochrome P450 2C19 (Homo sapiens, UniProt P33261); test: (§1) Activity of human CYP2C19 expressed in microsomes isolated from baculovirus infected insect cell assessed as enzyme-mediated (2S,3S,4S,5R,6R)-6-((1-carboxy-2-(4-((6-methoxy-1-methyl-1H-benzo[d]imidazol-2-yl)methoxy)phenyl)ethylthio)carbonylamino)-3,4,5-trihydroxytetrahydro-2H-pyran-2-carboxylic acid formation at 20 uM after 2 hrs by radio-HPLC/LC-MS/MS analysis in presence of NADPH-generating system/SAM
Cytochrome P450 2C19, sequence (P33261 whole entry): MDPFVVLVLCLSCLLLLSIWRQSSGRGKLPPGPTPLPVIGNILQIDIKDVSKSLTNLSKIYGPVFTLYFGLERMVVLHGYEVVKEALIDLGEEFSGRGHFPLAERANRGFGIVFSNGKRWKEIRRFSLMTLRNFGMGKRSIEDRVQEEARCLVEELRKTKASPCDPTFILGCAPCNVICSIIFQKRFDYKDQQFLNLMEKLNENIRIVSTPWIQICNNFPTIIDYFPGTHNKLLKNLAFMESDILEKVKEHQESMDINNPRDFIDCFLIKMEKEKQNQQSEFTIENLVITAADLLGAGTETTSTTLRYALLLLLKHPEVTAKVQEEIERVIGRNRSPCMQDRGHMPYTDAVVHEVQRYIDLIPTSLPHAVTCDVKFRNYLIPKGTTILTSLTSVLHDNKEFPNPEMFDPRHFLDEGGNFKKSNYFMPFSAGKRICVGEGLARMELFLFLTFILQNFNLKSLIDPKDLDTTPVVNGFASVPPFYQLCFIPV

[4] = biological target: T3, UDP-glucuronosyltransferase 2B7 (Homo sapiens, UniProt P16662); test: (§2) Activity of human UGT2B7 expressed in microsomes isolated from baculovirus infected insect cell assessed as enzyme-mediated 5-(4-((6-methoxy-1H-benzo[d]imidazol-2-yl)methoxy)benzyl)thiazolidine-2,4-dione formation at 20 uM after 4 hrs by radio-HPLC/LC-MS/MS analysis in presence of NADPH-generating system and NADPH-generating system/SAM in presence of UDPGA and UDPGA/SAM
T3 sequence (P16662 whole entry): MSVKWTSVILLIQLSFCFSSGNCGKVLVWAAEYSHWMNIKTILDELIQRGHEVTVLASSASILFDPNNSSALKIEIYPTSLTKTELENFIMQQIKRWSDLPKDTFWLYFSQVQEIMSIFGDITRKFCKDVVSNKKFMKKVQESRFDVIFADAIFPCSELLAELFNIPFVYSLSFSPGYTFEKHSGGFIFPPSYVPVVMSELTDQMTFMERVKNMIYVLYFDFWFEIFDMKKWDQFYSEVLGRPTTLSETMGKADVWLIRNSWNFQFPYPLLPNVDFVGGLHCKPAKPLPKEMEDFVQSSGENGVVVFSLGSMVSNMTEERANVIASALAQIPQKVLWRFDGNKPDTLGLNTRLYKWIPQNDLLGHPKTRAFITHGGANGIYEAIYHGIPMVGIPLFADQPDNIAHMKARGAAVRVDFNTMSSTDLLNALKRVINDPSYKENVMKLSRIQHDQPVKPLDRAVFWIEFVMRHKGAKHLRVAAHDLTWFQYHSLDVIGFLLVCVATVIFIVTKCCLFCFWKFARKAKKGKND

[5] = biological target: T3, UDP-glucuronosyltransferase 2B7; test: as §2, with “2-hydroxy-3-(4-((6-methoxy-1-methyl-1H-benzo[d]imidazol-2-yl)methoxy)phenyl)propanamide” for “5-(4-((6-methoxy-1H-benzo[d]imidazol-2-yl)methoxy)benzyl)thiazolidine-2,4-dione”
[6] = biological target: T3, UDP-glucuronosyltransferase 2B7; test: as §1, with “human UGT2B7” for “human CYP2C19”, “after 4” for “after 2”

| Drug metabolism (Cytochrome P450 1A2) | Drug metabolism (Liver microsome [1]) | Drug metabolism (Liver microsome [2]) | Drug metabolism [3] | Drug metabolism (Cytochrome P450 2C19) | Drug metabolism [4] | Drug metabolism [5] | Drug metabolism [6] | SMILES |
| --- | --- | --- | --- | --- | --- | --- | --- | --- |
| metabolite_detected |  |  |  |  |  |  |  | COc1ccc2nc(COc3ccc(CC(S)C(=O)O)cc3)n(C)c2c1 (stereo not drawn) |
|  | metabolite_not_detected | metabolite_detected | metabolite_not_detected | metabolite_not_detected | metabolite_not_detected | metabolite_not_detected | metabolite_detected | COc1ccc2nc(COc3ccc(C[14CH]4SC(=O)NC4=O)cc3)n(C)c2c1.Cl (racemic) |
